# From ChEMBL document CHEMBL1671775, “Synthesis, anticancer activity, and iron affinity of the Actinoplanes metabolite 7,8-dihydroxy-1-methylnaphtho[2,3-c]furan-4,9-dione” (Bioorg Med Chem, 2011)
# Assays:
# Type in all cases: functional, cell-based
# [1] = Cytotoxicity against human MCF7/Topo cells after 72 hrs by MTT assay
# How it was run: (§1)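 Cells were seeded at 5 × 10^4/mL and cultured 24 h, then exposed to compound for 72 h. KB-V1/Vbl cells were grown in DMEM with 10% FCS and MCF-7/Top cells in EMEM with 5% FCS, pyruvate and NaHCO3. MTT was added to a final 0.1% for 2 h. Medium was discarded, and formazan was dissolved in DMSO/SDS/acetic acid. A570 was read against A630 background. IC50 was taken from concentration–response curves versus untreated controls; four independent experiments.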
# [2] = test system: HFF; test: Cytotoxicity against human HFF after 72 hrs by MTT assay
# How it was run: (§2)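 518A2 cells and foreskin fibroblasts were grown in DMEM with 10% FCS, seeded at 5 × 10^4/mL and cultured 24 h. Cells were then exposed to compound for 72 h. MTT was added to a final 0.05% for 2 h. Medium was discarded, and formazan was dissolved in DMSO/10% SDS/0.6% acetic acid. A570 was read against A630 background. IC50 was taken from concentration–response curves versus untreated controls; four independent experiments.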
# [3] = Cytotoxicity against human KB-V1/Vbl cells after 72 hrs by MTT assay; how it was run: as §1
# [4] = test system: HL-60; test: Cytotoxicity against human HL60 cells after 72 hrs by MTT assay; conditions: HL-60, 72 h
# How it was run: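 HL-60 cells were grown in RPMI 1640 with 10% FCS at 37 °C and 5% CO2, seeded at 5 × 10^5/mL and cultured 24 h. Cells were then exposed to compound for 72 h. MTT was added to a final 0.05% for 2 h, and formazan was dissolved in DMSO with 10% SDS and 0.6% acetic acid. A570 was read against A630 background. IC50 was taken from concentration–response curves relative to untreated controls; quadruplicate, four independent experiments.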
# [5] = test system: HT-29; test: Cytotoxicity against human HT-29 cells after 72 hrs by MTT assay; conditions: HT-29, 72 h
# [6] = Cytotoxicity against human 518A2 cells after 72 hrs by MTT assay; conditions: 518A2, 72 h; how it was run: as §2
Structure (SMILES),IC50 [1],IC50 [2],IC50 [3],IC50 [4],IC50 [5],IC50 [6]
CC1=CC(=O)C(C(C)C)=CC1=O [THYMOQUINONE],27 µM,33 µM,32 µM,28 µM,47 µM,28 µM
COc1ccc2c(c1O)C(=O)c1c(coc1C)C2=O,16 µM,31 µM,51 µM,18 µM,31 µM,> 100 µM
Cc1occ2c1C(=O)c1c(ccc(O)c1O)C2=O,> 100 µM,69 µM,86 µM,89 µM,70 µM,84 µM
